Source: PubChem BioAssay
CDK5 inh = inhibitors of human CDK5/p35 kinase; 0.01% of 330,000 active; Q00535+Q15078; Recombinant CDK5/p35, ADP-Glo luminescence, 60 min; inhibition, % at 10 µM; AID 488839;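 active = highest replicate inhibition of at least 50% and at least 75% of replicates reaching 50%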;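 also: plate controls were DMSO neutral control for no effect and GW8510 at 10 µM for full effect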
STK33 inh = blocks human STK33 kinase activity | purified STK33, MBP phosphorylation, ADP-Glo luminescence | inhibition, % at 10 µM | 0.073% of 320,000 active;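 active = inhibition at or above 25%, using the most active replicate where run in duplicate; inactive = inhibition below 25%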
GSK3B inh = inhibitors of human GSK3beta kinase. P49841. GST-GSK3beta kinase, ADP-Glo luminescence, 60 min; active compounds read low. activity score (negative = inhibition), % at 10 µM. 0.038% of 300,000 active;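 active = more than half of replicate wells score below -50%, meaning over 50% inhibition versus plate controls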;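 also: 0% = median DMSO wells and -100% = median GW8510 positive control wells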
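Test system: GST-tagged human GSK3beta kinase, cell-free; evaluation: activity score scaled between in-plate DMSO and GW8510 controls; measured by: ADP-Glo luminescence; incubation: 60 min reaction, RT; benchmarks: DMSO and 20 µM GW8510; reagent: peptide substrate plus 25 µM ATP (final); medium: Tris/MgCl2 kinase buffer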
GSK3A inh = inhibitors of human GSK-3 alpha kinase | inhibition, % at 10 µM | P49840 | 0.1% of 320,000 active | ADP-Glo luminescence, 60 min | AID 2650;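 active = more than half of replicates show inhibition above 20%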;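 also: GST-tagged GSK-3 alpha with peptide substrate and 25 µM ATP; 0% = DMSO neutral wells and 100% = GW8510 positive control wells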
* marks the source's active call; other numbers are inactive results; . = no result shown. Hits are enriched below; roughly 0.16% of the tested compounds scored in any of these assays.

SMILES	CDK5 inh	STK33 inh	GSK3B inh	GSK3A inh
O=C1C=CC(=O)C2C1C1(Cl)C(Cl)=C(Cl)C2(Cl)C1(Cl)Cl (stereo not drawn)	3	.	.	.
CCN1C(=O)C(=C2C=C(C)N(Cc3ccco3)C(C)=C2)C(=O)N(CC)C1=S	0	4	-2	55*
COc1cc(O)cc2c1C(=O)OC(C)CCCC(=O)CCC/C=C\2 (stereo not drawn)	0	0	-2	-2
Cc1cc2c(s1)NC(=O)CN=C2c1cccs1	1	4	-23	54*
COc1ccc(-n2c(O)c(C(C)=NCCCn3ccnc3)c(=O)[nH]c2=O)cc1	1	0	1	54*
CCC(=NCCCn1ccnc1)c1c(O)n(-c2ccccc2)c(=O)[nH]c1=O	2	-2	-1	29
COc1ccc2nc(NC(=O)CCc3nc(C4=CCN(C)CC4)no3)sc2c1	-2	3	-1	53*
CCC(C)C1NC(=O)C(NC(=O)C(CC(C)C)N(C)C(=O)C2CCCN2C(=O)C(C)O)C(C)OC(=O)C(Cc2ccc(OC)cc2)N(C)C(=O)C2CCCN2C(=O)C(CC(C)C)NC(=O)[C@H](C)C(=O)[C@H](C(C)C)OC(=O)CC1O (stereo partly drawn)	0	.	.	.
O=C1CN=C(c2cccs2)c2c(sc3c2CCCC3)N1	1	-2	-59*	82*
NC(=S)c1cn(C2OC(CO)C(O)C2O)c2ncnc(N)c12 (stereo not drawn)	0	67*	-52*	64*
CCc1nnc(NC(=O)CCc2nc(C3=CCN(C)CC3)no2)s1	-1	2	0	1
Nc1ncnc2c1ccn2[C@@H]1O[C@H](CO)[C@@H](O)[C@H]1O	2	0	-4	5
COc1ccc(CN(CCc2c[nH]c3ccccc23)Cc2ccc(OC)cc2)cc1	-1	.	.	.
CC12CCC3c4ccc(OC(=O)N(CCCl)CCCl)cc4CCC3C1CCC2O (stereo not drawn)	-2	.	.	.
C[C@H]1CCCC(=O)CCC/C=C/c2cc(O)cc(O)c2C(=O)O1	1	28*	-44	52*
O=C1CN=C(c2ccccc2)c2c(sc3c2CCCC3)N1	-1	-1	-27	56*
CC[n+]1c(/C=C/C=C/c2ccc(N(C)C)cc2)sc2ccccc21	15	7	-7	10
CC[n+]1c(/C=C/N(C)c2ccccc2)sc2ccc(Cl)cc21	6	0	-53*	10
COc1cc2c(c(OC)c1OC)-c1ccc(SC)c(=O)cc1C(NC(C)=O)CC2 (stereo not drawn)	1	.	.	.
Oc1cc2c(cc1O)[C@H]1c3ccccc3CN[C@@H]1CC2	.	28*	-2	8
